The values below come from ChEMBL document CHEMBL1142562, “Four new neuroprotective dihydropyranocoumarins from Angelica gigas” (2005).

Common to all, as to type: functional
Common to all, as to settings: read-out: Activity

Experiment [1] in a line: Neuroprotective effect against glutamate-stimulated rat cortical cells assessed as cell viability at 1 uM after 1 hr by LDH assay relative to control. In short, it runs like this: (§1)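 Mixed neuron–glia cortical cultures from Sprague-Dawley fetal rats (17-19 days old), matured ≥2 weeks and used at 17 days in vitro. Cultures were washed with DMEM and pretreated 1 h with compound in DMSO (0.1% final), then given 100 µM glutamate for 24 h. Viability was read as LDH efflux and expressed as % protection relative to control and glutamate-only cultures. Mean ± STD of three experiments, 5-6 cultures each.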

Experiment [2] can be described thus: Neuroprotective effect against glutamate-stimulated rat cortical cells assessed as cell viability at 0.1 uM after 1 hr by LDH assay relative to control. In short, it runs like this: as §1
Experiment [3] is described as follows: Neuroprotective effect against glutamate-stimulated rat cortical cells assessed as cell viability at 10 uM after 1 hr by LDH assay relative to control. In short, it runs like this:
as §1

Each structure is given as a SMILES string.

Turning to `C/C(=C\CO)C(=O)O[C@H]1Cc2cc3ccc(=O)oc3cc2OC1(C)C`, the viability at 1 µM in experiment [1] was 19.9%. The viability at 0.1 µM in experiment [2] was 33.2%. Besides, the viability at 10 µM in experiment [3] turned out to be 1.2%.
On to `C/C(=C\C(=O)O[C@H]1Cc2cc3ccc(=O)oc3cc2OC1(C)C)CO`, for which the viability at 1 µM in experiment [1] was 34.1%. In experiment [2], the viability at 0.1 µM was 38.4%. The viability at 10 µM in experiment [3] was 35.1%.
The like results for `C[C@@H]1O[C@]1(C)C(=O)O[C@H]1Cc2cc3ccc(=O)oc3cc2OC1(C)C` were, in that order, 52.5%, 70% and 49%.
For the molecule `C[C@H]1O[C@@]1(C)C(=O)O[C@H]1Cc2cc3ccc(=O)oc3cc2OC1(C)C`, the viability at 1 µM in experiment [1] came to 61.1%. In addition, in experiment [2], the viability at 0.1 µM was found to be 47.5%. The viability at 10 µM in experiment [3] came out at 56.7%.
On the same counts, the results for `N#Cc1cc2c(cc1[N+](=O)[O-])=NC(=O)C(=O)N=2` are 40.5%, 29% and 50.5%.
For `NC(CCCP(=O)(O)O)C(=O)O` (racemic), the viability at 1 µM in experiment [1] stood at 25%. Besides, the viability at 0.1 µM in experiment [2] turned out to be 10%. Besides, the viability at 10 µM in experiment [3] came out at 39%.
On to `CC1(C)Oc2cc3oc(=O)ccc3cc2C[C@@H]1O` [DECURSINOL], for which, in experiment [1], the viability at 1 µM came to 69.6%. The viability at 0.1 µM in experiment [2] came to 33.4%. Further, in experiment [3], the viability at 10 µM was 40.7%.
The like results for `CC(C)=CC(=O)O[C@H]1Cc2cc3ccc(=O)oc3cc2OC1(C)C` [DECURSIN] were, in that order, 50%, 39% and 65.1%.
On the same counts, the results for `C[C@]12N[C@H](Cc3ccccc31)c1ccccc12` [DIZOCILPINE] are 65%, 54% and 70%.
